Vif imaging = blocks HIV Vif function; HEK293T cells, Vif self-association by quenched fluorescence, imaging, 24 h; AID 602346; hit rate 0.35% among 340,000; inhibition, % at 7.49 µM; in the data active = inhibition above about 50%, passing the limit was not always enough; inconclusive = no clear call, values can overlap the other calls; inactive = below about 31%
Rce1 inhib = blocks yeast Ras-converting enzyme | Q03530 | yeast membranes, quenched prenylated peptide cleavage fluorescence | calls only | hit rate 0.27% among 290,000 | AID 2563;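 active = fall in fluorescence gain of 50% or more versus controls, with final raw signal at or below 3038400; inconclusive = same 50% fall but final raw signal above 3038400; inactive = fall in fluorescence gain under 50%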;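 note: plate controls were neutral control wells for no effect and wells lacking membranes for full effect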
Target sequence (Q03530 whole entry, looked up): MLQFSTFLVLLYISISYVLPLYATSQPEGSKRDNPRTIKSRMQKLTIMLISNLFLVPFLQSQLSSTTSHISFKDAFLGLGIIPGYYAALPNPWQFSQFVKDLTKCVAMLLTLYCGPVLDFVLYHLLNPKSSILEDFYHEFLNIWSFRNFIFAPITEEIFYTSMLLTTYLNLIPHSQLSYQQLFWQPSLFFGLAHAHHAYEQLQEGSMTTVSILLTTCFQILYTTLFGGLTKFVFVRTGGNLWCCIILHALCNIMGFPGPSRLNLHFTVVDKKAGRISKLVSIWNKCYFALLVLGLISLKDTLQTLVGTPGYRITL
RanGTP-Imp inh = disruptors of Ran-importin-beta complex formation – biochemical, FRET, CFP-Ran, YFP-importin-beta, homogeneous, primary screen; inhibition, % (concentration not given with the values); hit rate 1.1% among 300,000; cell-free CFP-Ran/YFP-importin-beta FRET ratio;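 active = more than half of the replicate wells show a fall in the fluorescence ratio signal beyond about 16%, limit read from the data, passing the limit was not always enough; inconclusive = exactly half of the replicate wells pass the set limit; inactive = fewer than half of replicates pass the limit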;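 note: 0% = DMSO wells and 100% = Ran loaded with GDP instead of GTP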
Runt-CBFb FRET = blocks binding of human RUNX1 Runt domain to CBFb. hit rate 0.46% among 220,000. inhibition, % at 20 µM. Q01196+Q13951. Cerulean-Runt/Venus-CBFb FRET ratio 530/480, 1 h;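 active = inhibition over about 50% at 20 µM in the single-dose screen, limit read from the data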;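 note: 0% = DMSO wells and 100% = excess unlabeled CBFb competitor control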
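Assay system: Cerulean-tagged RUNX1 Runt domain (FRET donor) fusion protein / Amount: 100 nM each of Venus-CBFb and Cerulean-Runt domain / Medium: Tris buffer pH 7.5 with salts and BSA / Also added: Venus-CBFb 100 nM / Schedule: 1 h complex formation plus 1 h compound treatment, room temperature / Signal: FRET fluorescence / Read-out: loss of energy transfer signal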
Runt-SMMHC FRET = blocks binding of human RUNX1 Runt domain to CBFb-SMMHC; Q01196+Q13951; Cerulean-Runt/Venus-CBFb-SMMHC FRET ratio 530/480, 1 h; inhibition, % at 20 µM; hit rate 0.74% among 220,000;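 active = mean inhibition across duplicate retests at 20 µM reaching about 50%, limit read from the data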;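 note: 0% = DMSO wells and 100% = wells with excess untagged CBFb-SMMHC; inhibitors lower the FRET ratio by blocking Runt binding to CBFb-SMMHC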
Active calls of the source: *. Only some compounds are listed: those with a hit (about 1.7% of all), similar ones and a draw of the others.

CC1(C)CC2CC(C)(CN2S(=O)(=O)c2ccc(N)cc2)C1 (stereo unspecified) was read as Vif imaging -6, Rce1 inhib active, RanGTP-Imp inh -1, Runt-CBFb FRET 1 and Runt-SMMHC FRET 2.
For Cc1ccc(C(=O)OCC(=O)N(CC(C)C)c2c(N)n(Cc3ccccc3)c(=O)[nH]c2=O)cc1[N+](=O)[O-] the results were Vif imaging -5 and RanGTP-Imp inh -1.
Screening CC(C)CN1C(=O)C(=O)N(CC(=O)c2ccc[nH]2)C1=O returned Vif imaging 1, Rce1 inhib inactive and RanGTP-Imp inh 2.
C=CCn1c(N)c(C(=O)Nc2cccc(C)c2)c2nc3ccccc3nc21 was read as Rce1 inhib inactive, RanGTP-Imp inh 22*, Runt-CBFb FRET 6 and Runt-SMMHC FRET 8.
`Cc1c(Br)c([N+](=O)[O-])nn1CC(=O)NC1CCCCCC1` gave Vif imaging 4, Rce1 inhib inactive and RanGTP-Imp inh 4.
CN1CCN(Cc2c(O)ccc3cc(-c4ccccn4)c(=O)oc23)CC1 was read as Vif imaging 10, RanGTP-Imp inh 144*, Runt-CBFb FRET 19 and Runt-SMMHC FRET 91*.
`COc1ccccc1-n1c(-c2ccccc2)c[nH]c1=S` gave Vif imaging 0, Rce1 inhib active, RanGTP-Imp inh inconclusive, Runt-CBFb FRET 21 and Runt-SMMHC FRET 54*.
CCCCC(c1nnnn1C(C)C)N1CCN(C(=O)c2ccco2)CC1 (stereo unspecified) was read as Vif imaging 4, Rce1 inhib inactive and RanGTP-Imp inh 4.
For COC(=O)c1ccc(NC(=S)NNC(=O)c2ccccc2)cc1 the results were Vif imaging 6, Rce1 inhib inactive, RanGTP-Imp inh 0, Runt-CBFb FRET 19 and Runt-SMMHC FRET 1.
Nc1ncnc2c1ncn2[C@@H]1O[C@H](CO)C[C@H]1O was read as Vif imaging 56*, Rce1 inhib inactive and RanGTP-Imp inh 0.
For Cc1ccc2cc3c(NC(=O)c4ccco4)nn(CC(C)C)c3nc2c1 the results were Vif imaging 1, Rce1 inhib inactive, RanGTP-Imp inh 39*, Runt-CBFb FRET 17 and Runt-SMMHC FRET 35.
`CN(C)c1ccc(/C=N/NC(=O)CNC(=O)c2ccc3c(c2)OCCO3)cc1` gave Vif imaging -3, Rce1 inhib active, RanGTP-Imp inh -1, Runt-CBFb FRET 1 and Runt-SMMHC FRET 4.
FC(F)(F)c1nnc(-c2ccccc2)nc1Oc1ccc(Cl)cc1Cl was read as Vif imaging 51*, Rce1 inhib inactive, RanGTP-Imp inh 2, Runt-CBFb FRET 1 and Runt-SMMHC FRET 4.
`CC1CCCC(NC(=O)CN2C(=O)COc3ccccc32)C1C` (stereo unspecified) gave Vif imaging -3, Rce1 inhib inactive and RanGTP-Imp inh 3.
`O=C(COC(=O)CCSc1ccccc1)NCc1ccccc1` gave Vif imaging -15, Rce1 inhib inactive, RanGTP-Imp inh 2, Runt-CBFb FRET -2 and Runt-SMMHC FRET 1.
`CC(=O)N1CCN(S(=O)(=O)c2cccc(C(=O)NCCc3ccc(Cl)cc3)c2)CC1` gave Vif imaging 0 and Rce1 inhib inactive.
For O=C(COc1ccccc1)N(Cc1ccco1)c1ccc(O)cc1 the results were Vif imaging 22, Rce1 inhib inactive, RanGTP-Imp inh -2, Runt-CBFb FRET 0 and Runt-SMMHC FRET 4.
COC(=O)C(Cc1ccccc1)NC(=O)c1ccc(NS(=O)(=O)c2ccc3[nH]c(=O)[nH]c3c2)cc1 (stereo unspecified) was read as Vif imaging 2.
For Cn1c(C(=O)O)c(C=O)c2ccccc21 the results were Vif imaging 8, Rce1 inhib inactive, RanGTP-Imp inh 3, Runt-CBFb FRET 1 and Runt-SMMHC FRET 0.
Screening O=C(O)c1cc(-c2ccc(N3CCOCC3)cc2)nn1-c1ccc(F)cc1F returned Vif imaging -4, Rce1 inhib active, RanGTP-Imp inh 0, Runt-CBFb FRET 1 and Runt-SMMHC FRET 1.
For Cc1ccc(OCCCCNC(C)c2ccccc2)c(C)c1 (stereo unspecified) the results were Vif imaging -9, Rce1 inhib inactive and RanGTP-Imp inh -1.
Screening CN(C)c1c(N)c(=O)oc2ccccc12 returned Vif imaging 2, Rce1 inhib inactive, RanGTP-Imp inh -1, Runt-CBFb FRET 0 and Runt-SMMHC FRET -4.
Cc1ccc(-n2nnc3c(=O)n(CC(=O)OCc4ccccc4)cnc32)cc1 was read as Vif imaging 75*, Rce1 inhib inactive, RanGTP-Imp inh -1, Runt-CBFb FRET 0 and Runt-SMMHC FRET 0.
Screening CCCCNC(=O)c1cc2c(=O)n3cccc(C)c3nc2n(CCN2CCOCC2)c1=N returned Vif imaging 12, Rce1 inhib inactive, RanGTP-Imp inh 150*, Runt-CBFb FRET 100* and Runt-SMMHC FRET 62*.
Cn1nc(CC(=O)Nc2cccnc2N2CCOCC2)c2ccccc2c1=O was read as Rce1 inhib inactive, RanGTP-Imp inh 1, Runt-CBFb FRET -1 and Runt-SMMHC FRET 2.
`CCN(CC(=O)Nc1ccc2c(c1)OCCO2)C(=O)c1ccc(S(=O)(=O)N(C)C)cc1` gave Rce1 inhib inactive and RanGTP-Imp inh -4.
CC1OC23CCCCC2C(C#N)(C(=N)O3)C1(C#N)C#N (stereo unspecified) was read as Vif imaging 10, Rce1 inhib inactive, RanGTP-Imp inh 8, Runt-CBFb FRET 27 and Runt-SMMHC FRET 38.
For Cc1cccn2c(=O)c3cc(C(=O)NC4CCCCC4)n(C)c3nc12 the results were Vif imaging -1, Rce1 inhib inactive and RanGTP-Imp inh 0.
`CC(C)CNC(=S)N(CCCN(C)C)Cc1cc2cc3c(cc2[nH]c1=O)OCCO3` gave Vif imaging -4, Rce1 inhib inactive and RanGTP-Imp inh -3.
CCn1c(SCC(=O)NCC2CCCO2)nnc1-c1ccc(Cl)cc1 (stereo unspecified) was read as Vif imaging 54*, Rce1 inhib inactive, RanGTP-Imp inh 26*, Runt-CBFb FRET -1 and Runt-SMMHC FRET -2.
For CC(=O)Nc1ccc(SCC(=O)NC(=O)c2ccc(S(=O)(=O)N(C)C)cc2)cc1 the results were Vif imaging 83*.
CCN(CC(=O)Nc1cccc(S(=O)(=O)N(C)c2ccccc2)c1)Cc1ccccc1 was read as Vif imaging -9.
Cc1ccccc1NS(=O)(=O)c1ccc(NS(=O)(=O)c2cccs2)cc1 was read as Vif imaging -29, Rce1 inhib inactive and RanGTP-Imp inh 7.
CC(C)c1ccc(NC(=O)COc2nncc3ccccc23)cc1 was read as Rce1 inhib active, RanGTP-Imp inh 8, Runt-CBFb FRET -1 and Runt-SMMHC FRET -7.
For CCCCn1c(N)c(N(CCOC)C(=O)COC(=O)COc2cc(C)c(Cl)cc2C(C)C)c(=O)[nH]c1=O the results were Rce1 inhib inactive and RanGTP-Imp inh 0.

Assay outcomes (PubChem)
